Data published in PMC5860981 (Journal of immunology (Baltimore, Md. : 1950), 2018).

Columns and labels:
Assay type in all cases: cell-based, human
neutrophils = experiment: PMA-induced NET formation in neutrophils; conditions: 100 μM, neutrophils stimulated with 25 nM PMA 3 h
NETs = experiment: Detection of LL-37 in NETs by immunofluorescence microscopy; conditions: 100 μM, PMA-induced NETs, antibody specific for native LL-37
Outline: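 Human neutrophils, hypotonically lysed to remove RBCs, seeded at 1 × 10^5 cells on 1% BSA-treated coverslips, 30 min at 37 °C, 5% CO2. Where indicated, 100 μM PAD inhibitor. NETs induced with 25 nM PMA, 3 h. Fixed in 3.7% paraformaldehyde; mouse anti-LL-37 (1:50, 1 h RT), Alexa-Fluor-647 anti-mouse (1:1000, 45 min), Hoechst 1 μg/mL; imaged at 20×.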

pDCs = experiment: pDC stimulation with NETs

NC(=O)[C@H](CCCN=C(N)CCl)NC(=O)c1ccccc1 [Cl-A, Cl-amidine]
NET formation and levels of citrullination (neutrophils): reduced both the levels of citrullination (Figure S3) and NET formation | LL-37 fluorescence spots relative to amount of NETs, versus no inhibitor (NETs): 3 times | IL-6 in conditioned medium from pDCs treated with NETs generated in the presence of inhibitor (pDCs; 100 μM inhibitor, ELISA): substantial amount of IL-6 | MxA expression in pDCs exposed to NETs pre-treated with inhibitor (pDCs; NETs from neutrophils given 100 μM inhibitor before PMA, real-time PCR): upregulated markedly
